Experiments:
MCF7 = test: Antiproliferative activity against human MCF7 cells after 72 hrs; assay type: functional, cell-based; details: MCF7, 72 h
Method in brief: (§1)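 Cells were grown in a 1:1 Advanced DMEM/F12 mix with nonessential amino acids, 2 mM L-glutamine, penicillin/streptomycin and 10% FBS at 37 °C and 5% CO₂. They were seeded at 2000/well and left to attach overnight, then dosed over a concentration range (1% DMSO final) for 72 h. Viable cells were read by MTS/PMS, normalised to 1% DMSO controls (100%), and IC50 was taken from a nonlinear dose–response fit; three experiments, each in triplicate.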

SK-BR-3 = test: Antiproliferative activity against human SKBr3 cells after 72 hrs; assay type: functional, cell-based; details: SK-BR-3, 72 h; method in brief: as §1

Row | IC50 (MCF7) [µM] | IC50 (SK-BR-3) [µM] | Structure (SMILES)
1 | > 100 | > 100 | CO/N=C1\C=C[C@]2(C)[C@H]3CC[C@@]4(C)[C@@H](c5ccoc5)OC(=O)[C@H]5O[C@]54[C@]3(C)[C@H](OC(C)=O)C[C@H]2C1(C)C
2 | > 100 | > 100 | CC(=O)O[C@@H]1C[C@H]2C(C)(C)C(=O)CC[C@]2(C)[C@H]2CC[C@@]3(C)[C@@H](c4ccoc4)OC(=O)[C@H]4O[C@]43[C@@]21C
3 | > 100 | > 100 | CCC(=O)O[C@@H]1C[C@H]2C(C)(C)C(=O)C=C[C@]2(C)[C@H]2CC[C@@]3(C)[C@@H](c4ccoc4)OC(=O)[C@H]4O[C@]43[C@@]21C
4 | 38.9 | 13 | CO[C@@H]1C[C@H]2C(C)(C)C(=O)C=C[C@]2(C)[C@H]2CC[C@@]3(C)[C@@H](c4ccoc4)OC(=O)[C@H]4O[C@]43[C@@]21C
5 | > 100 | > 100 | CC(=O)O[C@@H]1C[C@H]2C(C)(C)C(=O)C(O)C(O)[C@]2(C)[C@H]2CC[C@@]3(C)[C@@H](c4ccoc4)OC(=O)[C@H]4O[C@]43[C@@]21C (some centres not stated)
6 | 47.7 | 82.4 | CC(=O)O[C@@H]1C[C@H]2C(C)(C)C(O)C=C[C@]2(C)[C@H]2CC[C@@]3(C)C(c4ccoc4)OC(O)[C@H]4O[C@]43[C@@]21C (single isomer, unassigned)
7 | 8.84 | 3.22 | CC(=O)O[C@@H]1C[C@H]2C(C)(C)C(=O)C=C[C@]2(C)[C@H]2CC[C@@]3(C)[C@H](c4ccoc4)OC(=O)[C@H]4O[C@]43[C@@]21C [GEDUNIN]
8 | > 100 | > 100 | CC(=O)O[C@@H]1C[C@H]2C(C)(C)C(=O)C3OC(C)(C)OC3[C@]2(C)[C@H]2CC[C@@]3(C)C(c4ccoc4)OC(=O)[C@H]4O[C@]43[C@@]21C (single isomer, unassigned)
9 | 14.8 | 12.1 | CCO[C@@H]1C[C@H]2C(C)(C)C(=O)C=C[C@]2(C)[C@H]2CC[C@@]3(C)[C@@H](c4ccoc4)OC(=O)[C@H]4O[C@]43[C@@]21C
10 | 9.79 | 7.05 | CC1(C)C(=O)C=C[C@]2(C)[C@H]3CC[C@@]4(C)[C@@H](c5ccoc5)OC(=O)[C@H]5O[C@]54[C@]3(C)[C@H](OC(N)=O)C[C@@H]12
11 | > 100 | > 100 | CC(=O)O[C@@H]1C[C@H]2C(C)(C)/C(=N/OCc3ccccc3)C=C[C@]2(C)[C@H]2CC[C@@]3(C)[C@@H](c4ccoc4)OC(=O)[C@H]4O[C@]43[C@@]21C
12 | > 100 | > 100 | CC1(C)C(=O)C=C[C@]2(C)[C@H]3CC[C@@]4(C)[C@@H](c5ccoc5)OC(=O)[C@H]5O[C@]54[C@]3(C)[C@H](OCc3ccccc3)C[C@@H]12
13 | 54.3 | 47.7 | CC(=O)O[C@@H]1C[C@H]2C(C)(C)C(O)C=C[C@]2(C)[C@H]2CC[C@@]3(C)C(c4ccoc4)OC(=O)[C@H]4O[C@]43[C@@]21C (single isomer, unassigned)
14 | > 100 | > 100 | CC(=O)OC1C=C[C@]2(C)[C@H]3CC[C@@]4(C)C(c5ccoc5)OC(=O)[C@H]5O[C@]54[C@]3(C)[C@H](OC(C)=O)C[C@H]2C1(C)C (single isomer, unassigned)
15 | > 100 | > 100 | CCO/N=C1\C=C[C@]2(C)[C@H]3CC[C@@]4(C)[C@@H](c5ccoc5)OC(=O)[C@H]5O[C@]54[C@]3(C)[C@H](OC(C)=O)C[C@H]2C1(C)C
16 | 33.2 | 26.5 | CC(=O)O[C@@H]1C[C@H]2C(C)(C)/C(=N/O)C=C[C@]2(C)[C@H]2CC[C@@]3(C)[C@@H](c4ccoc4)O/C(=N\O)[C@H]4O[C@]43[C@@]21C
17 | > 100 | > 100 | CC(=O)O[C@@H]1C[C@H]2C(C)(C)C(O)CC[C@]2(C)[C@H]2CC[C@@]3(C)[C@@H](c4ccoc4)OC(O)[C@H]4O[C@]43[C@@]21C (some centres not stated)
18 | 37.3 | 18.1 | CCCO[C@@H]1C[C@H]2C(C)(C)C(=O)C=C[C@]2(C)[C@H]2CC[C@@]3(C)[C@@H](c4ccoc4)OC(=O)[C@H]4O[C@]43[C@@]21C
19 | 10.9 | 4.49 | CC1(C)C(=O)C=C[C@]2(C)[C@H]3CC[C@@]4(C)[C@@H](c5ccoc5)OC(=O)[C@H]5O[C@]54[C@]3(C)C(=O)C[C@@H]12

Row | Structure (SMILES) | IC50 (MCF7) [µM] | IC50 (SK-BR-3) [µM]
20 | CC1(C)C(=O)C=C[C@]2(C)[C@H]3CC[C@@]4(C)[C@H](c5ccoc5)OC(=O)[C@H]5O[C@]54[C@]3(C)[C@H](O)C[C@@H]12 [DEACETYLGEDUNIN] | 29 | 21.1
21 | CC1(C)C(=O)[C@H]2O[C@H]2[C@]2(C)[C@H]3CC[C@@]4(C)C(c5ccoc5)OC(=O)[C@H]5O[C@]54[C@]3(C)[C@H](O)C[C@@H]12 (single isomer, unassigned) | > 100 | > 100

Reference: ChEMBL document CHEMBL1140159, “Gedunin, a novel hsp90 inhibitor: semisynthesis of derivatives and preliminary structure-activity relationships” (J Med Chem, 2008)
